# Assay results pooled from the literature.
# Each line is one published result; the experiments were not run side by side.
# Target: Inhibitor of nuclear factor kappa-B kinase subunit epsilon (IKBKE, Homo sapiens, UniProt Q14164)
# Residues used in one study (Q14164 1-716): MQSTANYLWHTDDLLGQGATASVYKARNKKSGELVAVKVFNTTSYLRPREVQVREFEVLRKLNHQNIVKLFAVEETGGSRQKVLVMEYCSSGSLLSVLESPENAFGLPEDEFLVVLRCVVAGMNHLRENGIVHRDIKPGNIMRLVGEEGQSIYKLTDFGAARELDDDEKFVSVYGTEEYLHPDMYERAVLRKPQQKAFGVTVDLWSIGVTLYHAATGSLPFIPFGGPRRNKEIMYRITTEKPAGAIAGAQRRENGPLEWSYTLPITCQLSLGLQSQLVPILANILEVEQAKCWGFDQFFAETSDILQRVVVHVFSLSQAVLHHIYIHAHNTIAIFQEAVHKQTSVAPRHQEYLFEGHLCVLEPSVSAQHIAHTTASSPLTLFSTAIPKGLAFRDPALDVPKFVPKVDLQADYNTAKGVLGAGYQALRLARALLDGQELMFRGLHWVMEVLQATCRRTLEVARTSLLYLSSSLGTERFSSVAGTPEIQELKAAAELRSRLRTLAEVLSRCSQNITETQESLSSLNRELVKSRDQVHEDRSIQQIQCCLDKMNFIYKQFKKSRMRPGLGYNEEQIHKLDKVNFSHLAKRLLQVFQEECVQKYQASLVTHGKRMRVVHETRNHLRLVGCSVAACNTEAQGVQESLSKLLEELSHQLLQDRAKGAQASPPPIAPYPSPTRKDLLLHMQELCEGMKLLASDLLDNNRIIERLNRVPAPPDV
SMILES,assay,conditions,quantity,value
Cc1nn(CC(F)(F)F)cc1Nc1ncc(Br)c(NCc2ccc(S(N)(=O)=O)cc2)n1,"enzyme activity, inhibitor, radiometric",1 µM,remaining activity,23%
Nc1nc(Nc2ccc(S(N)(=O)=O)cc2)nn1C(=O)c1c(F)cccc1F,cell-free assay,0.5 µM,remaining signal,95.9%
COc1cc(/C=C/C(=O)CC(=O)/C=C/c2ccc(O)c(OC)c2)ccc1O,"enzyme activity, inhibitor",1 µM,activity vs control,72%
NS(=O)(=O)c1ccc(CNc2ccnc(Nc3cccc(NC(=O)N4CCCC4)c3)n2)cc1,"enzyme activity, inhibitor, radiometric",1 µM,remaining activity,79%
CN1CCN(c2ccc3nc(-c4c(N)c5c(F)cccc5[nH]c4=O)[nH]c3c2)CC1,"enzyme activity, inhibitor",0.5 µM,activity vs control,42.9%
CCOc1cc(-c2nncn2C)ccc1Nc1ncc2cc(C)nc(NCC(C)(C)C)c2n1,"enzyme activity, inhibitor, FRET",1 µM,inhibition,< 15%
O=C(N[C@H]1CCCCC/C=C\C2C[C@@]2(C(=O)O)NC(=O)[C@@H]2C[C@@H](Oc3ccncc3)CN2C1=O)OC1CCCC1 (stereo partly shown),"binding, competition with immobilised ligand",1 µM,remaining binding,100%
CC/C(=N\NC(=O)NCc1cccc(O)c1)c1ccc(O)c(C)c1O,"enzyme activity, inhibitor",0.1 µM,inhibition,-0.4%
Nc1c(C(=O)NCc2ccc(C(=O)NCCCC3CCCCC3)cc2)cnn1-c1ccccc1,"cell-free assay, competition with immobilised ligand",0.1 µM,remaining binding,100%
COc1cc(Nc2c(C#N)cnc3cc(OCCCN4CCN(C)CC4)c(OC)cc23)c(Cl)cc1Cl,cell-free assay,0.5 µM,remaining signal,75.4%
CC(=O)C1=C(C)N(c2cccc(C(F)(F)F)c2)C(=O)N[C@@H]1c1ccc(C#N)nc1,"cell-free assay, competition with immobilised ligand",1 µM,remaining binding,98.2%
Cc1cc(NC(=O)c2cccc3cc(-c4cccc5[nH]nc(N)c45)ccc23)ccc1F,"enzyme activity, inhibitor",0.1 µM,activity vs control,111%
O=C(Nc1cccc(Nc2ncc(Br)c(NCCc3cnc[nH]3)n2)c1)N1CCCC1,"enzyme activity, inhibitor, radiometric",1 µM,remaining activity,44%
COc1cc2ncnc(Nc3ccc(Oc4ccccc4)c(C)c3C)c2cc1OC,"enzyme activity, inhibitor",1 µM,inhibition,1%
C[C@@H]1CN(c2cc(-c3nn(C)c4ccc(OC5(C)CC5)cc34)ncn2)C[C@H](C)O1,"cell-free assay, competition with immobilised ligand",1 µM,remaining binding,65%
CN1CCc2cc(Nc3ncc(C4CC4)c(NCCCNC(=O)C4CCC4)n3)ccc2C1,"enzyme activity, inhibitor, radiometric",1 µM,remaining activity,4%
COc1cc(-c2cn(C3CCc4c(F)cccc4N(CC(F)(F)F)C3=O)nn2)ccc1-n1cnc(C)c1 (stereo not shown),"cell-free assay, competition with immobilised ligand",1 µM,remaining binding,100%
NS(=O)(=O)c1ccc(CNc2nc(Nc3cccc(CN4CCOCC4)c3)ncc2C2CC2)cc1,"enzyme activity, inhibitor, radiometric",1 µM,remaining activity,43%
CC(C)CC(=O)N1CCc2nc(-c3ccc(Br)cc3)nc(N(C)Cc3ccccc3)c2C1,"cell-free assay, competition with immobilised ligand",0.1 µM,remaining binding,100%
O=C(NCCCNc1ccnc(Nc2cccc(NC(=O)N3CCCC3)c2)n1)C1CCC1,"enzyme activity, inhibitor, radiometric",1 µM,remaining activity,33%
C[C@H](c1cccc(C#N)c1)n1cc(Cl)cc(C(N)=O)c1=N,"cell-free assay, competition with immobilised ligand",1 µM,remaining binding,82%
COc1ccc(COc2ccc(Cc3cnc(N)nc3N)cc2OC)cc1,cell-free assay,0.5 µM,remaining signal,96.7%
